Source: PubChem
Rows were chosen to be rich in hits. Some 1.6% of all compounds tested hit in one or more screens of this group.
FLuc stim CS – FLuc activators, initial screening, artefact control for FLuc-dependent activation tests, biochemical, ATPlite luminescence | Luciferin 4-monooxygenase (Photinus pyralis), P08659 | activation factor at 10 µM | ATPlite luciferase biochemical, 10 min; 0 = ATP-free wells, 1 = DMSO control | AID 1027, 2008 | 200,000 tested, under 10 active;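 active = luciferase activation factor, scaled between plate controls, of at least 2 with compound at 10 µM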
Target sequence (P08659 whole entry, looked up): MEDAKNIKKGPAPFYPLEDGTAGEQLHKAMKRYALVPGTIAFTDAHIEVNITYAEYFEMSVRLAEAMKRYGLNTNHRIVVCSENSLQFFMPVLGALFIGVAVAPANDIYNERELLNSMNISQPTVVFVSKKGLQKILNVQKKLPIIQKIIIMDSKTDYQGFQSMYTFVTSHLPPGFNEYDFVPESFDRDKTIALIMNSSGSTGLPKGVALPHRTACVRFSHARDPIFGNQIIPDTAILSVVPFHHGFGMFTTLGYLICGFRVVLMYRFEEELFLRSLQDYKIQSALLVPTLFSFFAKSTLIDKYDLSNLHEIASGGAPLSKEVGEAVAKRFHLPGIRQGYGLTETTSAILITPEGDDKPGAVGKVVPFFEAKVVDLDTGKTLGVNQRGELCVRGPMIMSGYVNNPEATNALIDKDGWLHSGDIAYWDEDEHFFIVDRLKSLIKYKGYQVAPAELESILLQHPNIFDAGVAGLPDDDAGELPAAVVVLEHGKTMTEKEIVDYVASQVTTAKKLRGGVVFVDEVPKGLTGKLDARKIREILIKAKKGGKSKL
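Material: luciferase plus luciferin reagent, cell-free. Medium: PBS buffer for ATP. Also added: ATP substrate, dispensed from a 10.24 µM working solution in PBS. Doses: test compounds dosed from 2 mM stocks in 100% DMSO. Incubation: 10 min post-reagent at room temperature. Technique: light output (luminescence). Read-out basis: luminescence gain marking luciferase activators.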
PPC-1+TRAIL kill – compounds killing PPC-1 cancer cells with TRAIL present, primary screen, TRAIL potentiator project, ATPLite luminescence, uHTS; PPC-1 cells + TRAIL, ATPLite viability luminescence; cell killing (% activity), % at 4 µM or 5 µM; 220,000 compounds, 0.41% hits; AID 1443, 2008;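 active = cell killing above 50% in the first pass at 4 µM, then a duplicate retest at 5 µM averaging 50% or more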;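 note: plate controls were cells with TRAIL plus DMSO for no effect and medium-only wells lacking cells for full effect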
TRAIL sens C8 – viability loss with TRAIL in NB7+C8 cells, primary screen, TRAIL sensitizer project, cell-based, ATPlite luminescence. inhibition (viability loss, TRAIL sensitization), % at 10 µM. 360,000 compounds, 1% hits. AID 624354, 2012;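 active = compounds causing at least 50% loss of cell viability in the single-dose screen, relative to plate controls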
FLuc inhib CS – firefly luciferase enzyme inhibitors, primary screen, artefact control for luciferase-based inhibitor screens, biochemical, luminescence, ATPLite. Luciferin 4-monooxygenase (Photinus pyralis), P08659. 10 min. inhibition, % at 10 µM. 200,000 compounds, 1.5% hits. AID 1006, 2008;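 active = inhibition above about 50% when tested at 10 µM, limit read from the data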
Starred values were filed as active, the others as inactive.

For Cc1cc(/C=C2/C(=N)N3C(=NC2=O)SN=C3S(C)(=O)=O)c(C)n1-c1ccc(F)cc1 the results were FLuc stim CS 0.3, PPC-1+TRAIL kill 9.2, TRAIL sens C8 38.1 and FLuc inhib CS 69.5*.
CN1CCN(Cc2cc(Cl)c3cccnc3c2OC(=O)c2cccs2)CC1 was read as FLuc stim CS 1.1, PPC-1+TRAIL kill 21.1, TRAIL sens C8 7.5 and FLuc inhib CS -7.7.
COC(=O)C1=CN(c2cccc(OCc3ccccc3)c2)C(N)=C(C#N)C1c1cccc(F)c1 (configuration not stated) was read as TRAIL sens C8 6.6.
For N#CC1=C(N)OC2=C(C(=O)CC(c3ccccc3)C2)C1c1cccnc1 (configuration not stated) the results were FLuc stim CS 1, PPC-1+TRAIL kill 16.3, TRAIL sens C8 15.4 and FLuc inhib CS 4.4.
For Clc1cccc(/C=N/Nc2ncnc3ccccc23)c1 the results were FLuc stim CS 0.7, PPC-1+TRAIL kill -4.0, TRAIL sens C8 15.9 and FLuc inhib CS 34.0.
For Fc1ccc(C2CCCN2Cc2nc(Cc3ccccc3F)no2)cc1 (configuration not stated) the results were FLuc stim CS 0.9, PPC-1+TRAIL kill 15.2, TRAIL sens C8 10.0 and FLuc inhib CS 5.0.
`O=C(Nc1ccccc1N1CCOCC1)c1ccc(Cl)nc1` gave FLuc stim CS 1, PPC-1+TRAIL kill -1.2, TRAIL sens C8 -4.5 and FLuc inhib CS -0.5.
`Cc1cccc(NC(=O)c2ccc3c(c2)OCCO3)c1C` gave TRAIL sens C8 14.7.
For COc1cccc(CNC(=O)Cc2ccc(NC(=O)C3=C(C)OCCS3)cc2)c1 the results were TRAIL sens C8 56.2*.
`COc1ccc(/C=C2\CCc3ccccc3C2=O)cc1O` gave TRAIL sens C8 65.5*.
O=C(Nc1ncc2c(n1)-c1ccccc1OC2)c1ccc(F)cc1 was read as FLuc stim CS 1, PPC-1+TRAIL kill -4.6, TRAIL sens C8 -10.3 and FLuc inhib CS -4.8.
Screening O=C1CN(C(=O)CSc2nnc(-c3ccccc3)n2Cc2ccc3c(c2)OCO3)c2ccccc2N1 returned FLuc stim CS 1, PPC-1+TRAIL kill -6.0, TRAIL sens C8 7.0 and FLuc inhib CS -3.7.
For Cc1ccccc1-n1nnnc1Sc1nnnn1-c1ccccc1 the results were FLuc stim CS 1.1, PPC-1+TRAIL kill 9.3, TRAIL sens C8 55.1* and FLuc inhib CS -5.5.
Screening CCN=C1NN=C(c2ccc(C)cc2)CS1 returned FLuc stim CS 0.4, PPC-1+TRAIL kill -7.1, TRAIL sens C8 6.8 and FLuc inhib CS 63.5*.
CCOc1nc(-c2ccc(OC)cc2)ccc1-c1noc(-c2ccncc2)n1 was read as FLuc stim CS 1, PPC-1+TRAIL kill -21.0, TRAIL sens C8 -3.1 and FLuc inhib CS -2.0.
Screening Clc1ccc(-c2cn3cc(Br)ccc3n2)cc1Cl returned FLuc stim CS 0.5, PPC-1+TRAIL kill 31.7, TRAIL sens C8 35.6 and FLuc inhib CS 53.4*.
Cc1ccsc1C1C(C#N)=C(N)N(N(C)C)C2=C1C(=O)CCC2 (configuration not stated) was read as FLuc stim CS 1, PPC-1+TRAIL kill 18.4, TRAIL sens C8 -5.0 and FLuc inhib CS -1.0.
For Nc1nc(Nc2ccccc2)nc2ccccc12 the results were FLuc stim CS 0.1, PPC-1+TRAIL kill 43.2, TRAIL sens C8 60.4* and FLuc inhib CS 87.9*.
COc1ccc(-n2nc(C(=O)NCC(=O)N3CCN(c4ccccc4F)CC3)c3ccccc3c2=O)cc1OC was read as TRAIL sens C8 53.1*.
COc1ccc(O)c(/C=N/n2c(-c3ccco3)csc2=Nc2cccnc2)c1 was read as FLuc stim CS 1, PPC-1+TRAIL kill 26.5, TRAIL sens C8 -3.3 and FLuc inhib CS -2.7.
For O=C(CC1Nc2ccccc2NC1=O)c1ccccc1 (configuration not stated) the results were FLuc stim CS 0.5, PPC-1+TRAIL kill 20.7 and FLuc inhib CS 54.3*.
Screening Clc1nnc(N/N=C/c2ccccc2)c2ccccc12 returned FLuc stim CS 0.3, PPC-1+TRAIL kill 40.7, TRAIL sens C8 43.4 and FLuc inhib CS 68.9*.
For O=C(O)CN1C(=O)/C(=C/C=C/c2ccccc2)SC1=S the results were FLuc stim CS 0.2, PPC-1+TRAIL kill 33.0, TRAIL sens C8 33.7 and FLuc inhib CS 79.1*.
For CCN1CCN(CC(=O)N2N=C(c3cccs3)CC2c2ccc(OC)c(OC)c2)C(=O)C1=O (configuration not stated) the results were FLuc stim CS 1.1, PPC-1+TRAIL kill 30.8, TRAIL sens C8 21.1 and FLuc inhib CS -7.0.
Screening Cc1ccc(C)c(OCc2cc(C(=O)NC3CCOC(C)(C)C3)no2)c1 (configuration not stated) returned TRAIL sens C8 15.7.
COc1cc2c(cc1OC)C(c1cc(Br)ccc1F)N(C(=O)CCl)CC2 (configuration not stated) was read as TRAIL sens C8 94.6*.
CSc1n[nH]c(NCc2ccc(Cl)cc2)n1 was read as FLuc stim CS 0.8, PPC-1+TRAIL kill 20.7, TRAIL sens C8 5.9 and FLuc inhib CS 18.9.
Screening CCN(Cc1ccccc1)C(=O)C1CCN(C(=O)Nc2ccccc2)CC1 returned TRAIL sens C8 13.6.
Screening Cc1ccc(/C=C2\SC(=S)N(CCCC(=O)Nc3cc(C)on3)C2=O)cc1 returned TRAIL sens C8 -9.3.
Screening O=C(NCC1CCCO1)c1ccc2c3n(nc2c1)-c1ccccc1CO3 (configuration not stated) returned PPC-1+TRAIL kill 42.1 and TRAIL sens C8 51.0*.
For COc1ccc(/C=N/Nc2cc(OC)ncn2)cc1 the results were FLuc stim CS 0.2, PPC-1+TRAIL kill 44.7, TRAIL sens C8 60.8* and FLuc inhib CS 82.7*.
Screening O=C(CN1CCCC1)Nc1nnc(-c2cccs2)s1 returned FLuc stim CS 1, PPC-1+TRAIL kill 44.1, TRAIL sens C8 0.9 and FLuc inhib CS -0.1.
`CC(=O)Nc1ccc(C=NNc2nnc(NN=Cc3ccc(NC(C)=O)cc3)c3ccccc23)cc1` gave TRAIL sens C8 64.1*.
`CCCCOc1ccc(C)cc1CN(CCO)CCO` gave FLuc stim CS 1, PPC-1+TRAIL kill -9.4, TRAIL sens C8 4.0 and FLuc inhib CS 1.4.
`COc1ccc2c(=O)cc(-c3ccccc3)n(C)c2c1` gave FLuc stim CS 1, PPC-1+TRAIL kill 4.3, TRAIL sens C8 54.7* and FLuc inhib CS 3.4.
Screening Cc1ccc(N(Cc2cc(=O)[nH]c3ccccc23)C(=O)CCl)c(C)c1 returned TRAIL sens C8 51.6*.
Screening Cc1cc(C(=O)Nc2sc3c(c2C#N)CCCC3)no1 returned FLuc stim CS 0.2, PPC-1+TRAIL kill 20.5, TRAIL sens C8 51.8* and FLuc inhib CS 83.7*.
